Assay results published in ChEMBL document CHEMBL1122887, “Structure-activity studies on the N-terminal region of growth hormone releasing factor” (1985).
The source made the active and inactive calls.

Tests used:
Rattus norvegicus [1] = assay: Percent growth hormone releasing activity in anesthetized rat relative to hpGRF (1-29)NH2; Not active; assay type: functional, organism-based
How it was run: (§1)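 In pentobarbital-anesthetized male Charles River rats (6–9/group), two subcutaneous analogue doses and GRF(1-29)NH₂ reference doses were given. Plasma GH was measured by radioimmunoassay in jugular blood taken 15 min post-injection. Relative potency with 95% confidence limits came from a four-point assay design by Pugsley's method. Not active means no activity at the doses tested.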

Rattus norvegicus [2] = assay: Effect on plasma growth hormone in anesthetized rat at a dose of 10 ug/100 g of body weight; assay type: functional
How it was run: (§2)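 Male Charles River rats (175–350 g) anesthetized with sodium pentobarbital (6 mg/100 g body wt); 30 min later, 6–9 per group received a single subcutaneous 0.5-mL injection of saline, GRF(1-29)NH₂ reference, or one of two analogue doses. Jugular vein blood was drawn 15 min post-injection, and plasma GH was measured by radioimmunoassay, reported as ng/mL ± SE.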

Rattus norvegicus [3] = assay: Effect on plasma growth hormone in anesthetized rat at a dose of 5 ug/100 g of body weight; assay type: functional; how it was run: as §2
Rattus norvegicus [4] = assay: Percent growth hormone releasing activity in anesthetized rat relative to hpGRF (1-29)NH2; assay type: functional; how it was run: as §1
Rattus norvegicus [5] = assay: Effect on plasma growth hormone in anesthetized rat at a dose of 25 ug/100 g of body weight; assay type: functional; how it was run: as §2

Question: How did the Activity (Rattus norvegicus [1]) turn out when `CC[C@H](C)[C@H](NC(=O)[C@H](C)NC(=O)[C@H](CC(=O)O)NC(=O)[C@@H](Cc1ccccc1)NC(=O)[C@H](Cc1ccc(O)cc1)NC(C)=O)C(=O)N[C@@H](Cc1ccccc1)C(=O)N[C@H](C(=O)N[C@@H](CC(N)=O)C(=O)N[C@@H](CO)C(=O)N[C@@H](Cc1ccc(O)cc1)C(=O)N[C@@H](CCCN=C(N)N)C(=O)N[C@@H](CCCCN)C(=O)N[C@H](C(=O)N[C@@H](CC(C)C)C(=O)NCC(=O)N[C@@H](CCC(N)=O)C(=O)N[C@@H](CC(C)C)C(=O)N[C@@H](CO)C(=O)N[C@@H](C)C(=O)N[C@@H](CCCN=C(N)N)C(=O)N[C@@H](CCCCN)C(=O)N[C@@H](CC(C)C)C(=O)N[C@@H](CC(C)C)C(=O)N[C@@H](CCC(N)=O)C(=O)N[C@@H](CC(=O)O)C(=O)N[C@H](C(=O)N[C@@H](CCSC)C(=O)N[C@@H](CO)C(=O)N[C@@H](CCCN=C(N)N)C(N)=O)[C@@H](C)CC)C(C)C)[C@@H](C)O` was run?
Answer: The Activity was “inactive”.

Question: And the Activity (Rattus norvegicus [2])?
Answer: Its Activity is 422 ng/mL.

Question: And the Activity (Rattus norvegicus [3])?
Answer: The Activity was 475 ng/mL.

Question: Which Activity (Rattus norvegicus [4]) does the source give for `CC[C@H](C)[C@H](NC(=O)[C@H](C)NC(=O)[C@H](CC(=O)O)NC(=O)[C@@H](C)NC(=O)[C@@H](N)Cc1ccc(O)cc1)C(=O)N[C@@H](Cc1ccccc1)C(=O)N[C@H](C(=O)N[C@@H](CC(N)=O)C(=O)N[C@@H](CO)C(=O)N[C@@H](Cc1ccc(O)cc1)C(=O)N[C@@H](CCCN=C(N)N)C(=O)N[C@@H](CCCCN)C(=O)N[C@H](C(=O)N[C@@H](CC(C)C)C(=O)NCC(=O)N[C@@H](CCC(N)=O)C(=O)N[C@@H](CC(C)C)C(=O)N[C@@H](CO)C(=O)N[C@@H](C)C(=O)N[C@@H](CCCN=C(N)N)C(=O)N[C@@H](CCCCN)C(=O)N[C@@H](CC(C)C)C(=O)N[C@@H](CC(C)C)C(=O)N[C@@H](CCC(N)=O)C(=O)N[C@@H](CC(=O)O)C(=O)N[C@H](C(=O)N[C@@H](CCSC)C(=O)N[C@@H](CO)C(=O)N[C@@H](CCCN=C(N)N)C(N)=O)[C@@H](C)CC)C(C)C)[C@@H](C)O` here?
Answer: The Activity was 5146%.

Question: With `CC[C@H](C)[C@H](NC(=O)[C@H](C)NC(=O)[C@H](CC(=O)O)NC(=O)[C@H](C)NC(=O)[C@H](Cc1ccc(O)cc1)NC(C)=O)C(=O)N[C@@H](Cc1ccccc1)C(=O)N[C@H](C(=O)N[C@@H](CC(N)=O)C(=O)N[C@@H](CO)C(=O)N[C@@H](Cc1ccc(O)cc1)C(=O)N[C@@H](CCCN=C(N)N)C(=O)N[C@@H](CCCCN)C(=O)N[C@H](C(=O)N[C@@H](CC(C)C)C(=O)NCC(=O)N[C@@H](CCC(N)=O)C(=O)N[C@@H](CC(C)C)C(=O)N[C@@H](CO)C(=O)N[C@@H](C)C(=O)N[C@@H](CCCN=C(N)N)C(=O)N[C@@H](CCCCN)C(=O)N[C@@H](CC(C)C)C(=O)N[C@@H](CC(C)C)C(=O)N[C@@H](CCC(N)=O)C(=O)N[C@@H](CC(=O)O)C(=O)N[C@H](C(=O)N[C@@H](CCSC)C(=O)N[C@@H](CO)C(=O)N[C@@H](CCCN=C(N)N)C(N)=O)[C@@H](C)CC)C(C)C)[C@@H](C)O` as the molecule, how does the Activity (Rattus norvegicus [4]) read?
Answer: The Activity was 1224%.

Question: Which Activity (Rattus norvegicus [4]) does the source give for `CC[C@H](C)[C@H](NC(=O)[C@H](C)NC(=O)[C@H](CC(=O)O)NC(=O)[C@@H](C)NC(=O)[C@@H](Cc1ccc(O)cc1)NC(C)=O)C(=O)N[C@@H](Cc1ccccc1)C(=O)N[C@H](C(=O)N[C@@H](CC(N)=O)C(=O)N[C@@H](CO)C(=O)N[C@@H](Cc1ccc(O)cc1)C(=O)N[C@@H](CCCN=C(N)N)C(=O)N[C@@H](CCCCN)C(=O)N[C@H](C(=O)N[C@@H](CC(C)C)C(=O)NCC(=O)N[C@@H](CCC(N)=O)C(=O)N[C@@H](CC(C)C)C(=O)N[C@@H](CO)C(=O)N[C@@H](C)C(=O)N[C@@H](CCCN=C(N)N)C(=O)N[C@@H](CCCCN)C(=O)N[C@@H](CC(C)C)C(=O)N[C@@H](CC(C)C)C(=O)N[C@@H](CCC(N)=O)C(=O)N[C@@H](CC(=O)O)C(=O)N[C@H](C(=O)N[C@@H](CCSC)C(=O)N[C@@H](CO)C(=O)N[C@@H](CCCN=C(N)N)C(N)=O)[C@@H](C)CC)C(C)C)[C@@H](C)O` (stereo in doubt; 1) here?
Answer: Its Activity is 993%.

Question: `CC[C@H](C)[C@H](NC(=O)[C@H](C)NC(=O)[C@H](CC(=O)O)NC(=O)[C@@H](C)NC(=O)[C@@H](Cc1ccc(O)cc1)NC(C)=O)C(=O)N[C@@H](Cc1ccccc1)C(=O)N[C@H](C(=O)N[C@@H](CC(N)=O)C(=O)N[C@@H](CO)C(=O)N[C@@H](Cc1ccc(O)cc1)C(=O)N[C@@H](CCCN=C(N)N)C(=O)N[C@@H](CCCCN)C(=O)N[C@H](C(=O)N[C@@H](CC(C)C)C(=O)NCC(=O)N[C@@H](CCC(N)=O)C(=O)N[C@@H](CC(C)C)C(=O)N[C@@H](CO)C(=O)N[C@@H](C)C(=O)N[C@@H](CCCN=C(N)N)C(=O)N[C@@H](CCCCN)C(=O)N[C@@H](CC(C)C)C(=O)N[C@@H](CC(C)C)C(=O)N[C@@H](CCC(N)=O)C(=O)N[C@@H](CC(=O)O)C(=O)N[C@H](C(=O)N[C@@H](CCSC)C(=O)N[C@@H](CO)C(=O)N[C@@H](CCCN=C(N)N)C(N)=O)[C@@H](C)CC)C(C)C)[C@@H](C)O` (stereo in doubt; 3) was tested. Which Activity (Rattus norvegicus [4]) did it give?
Answer: The Activity was 670%.

Question: What does the source list for `CC[C@H](C)[C@H](NC(=O)[C@H](C)NC(=O)[C@H](CC(=O)O)NC(=O)[C@@H](C)NC(=O)[C@@H](Cc1ccc(O)cc1)NC(C)=O)C(=O)N[C@@H](Cc1ccccc1)C(=O)N[C@H](C(=O)N[C@@H](CC(N)=O)C(=O)N[C@@H](CO)C(=O)N[C@@H](Cc1ccc(O)cc1)C(=O)N[C@@H](CCCN=C(N)N)C(=O)N[C@@H](CCCCN)C(=O)N[C@H](C(=O)N[C@@H](CC(C)C)C(=O)NCC(=O)N[C@@H](CCC(N)=O)C(=O)N[C@@H](CC(C)C)C(=O)N[C@@H](CO)C(=O)N[C@@H](C)C(=O)N[C@@H](CCCN=C(N)N)C(=O)N[C@@H](CCCCN)C(=O)N[C@@H](CC(C)C)C(=O)N[C@@H](CC(C)C)C(=O)N[C@@H](CCC(N)=O)C(=O)N[C@@H](CC(=O)O)C(=O)N[C@H](C(=O)N[C@@H](CCSC)C(=O)N[C@@H](CO)C(=O)N[C@@H](CCCN=C(N)N)C(N)=O)[C@@H](C)CC)C(C)C)[C@@H](C)O` (stereo in doubt; 4)?
Answer: Activity (Rattus norvegicus [5]): 2234 ng/mL; Activity (Rattus norvegicus [4]): 110%; Activity (Rattus norvegicus [3]): 805 ng/mL

Question: Which Activity (Rattus norvegicus [5]) does the source give for `CC[C@H](C)[C@H](NC(=O)[C@H](C)NC(=O)[C@H](CC(=O)O)NC(=O)[C@@H](C)NC(=O)[C@@H](Cc1ccc(O)cc1)NC(C)=O)C(=O)N[C@@H](Cc1ccccc1)C(=O)N[C@H](C(=O)N[C@@H](CC(N)=O)C(=O)N[C@@H](CO)C(=O)N[C@@H](Cc1ccc(O)cc1)C(=O)N[C@@H](CCCN=C(N)N)C(=O)N[C@@H](CCCCN)C(=O)N[C@H](C(=O)N[C@@H](CC(C)C)C(=O)NCC(=O)N[C@@H](CCC(N)=O)C(=O)N[C@@H](CC(C)C)C(=O)N[C@@H](CO)C(=O)N[C@@H](C)C(=O)N[C@@H](CCCN=C(N)N)C(=O)N[C@@H](CCCCN)C(=O)N[C@@H](CC(C)C)C(=O)N[C@@H](CC(C)C)C(=O)N[C@@H](CCC(N)=O)C(=O)N[C@@H](CC(=O)O)C(=O)N[C@H](C(=O)N[C@@H](CCSC)C(=O)N[C@@H](CO)C(=O)N[C@@H](CCCN=C(N)N)C(N)=O)[C@@H](C)CC)C(C)C)[C@@H](C)O` (stereo in doubt; 6) [listing 1 of 2 here] here?
Answer: The Activity was 374 ng/mL.

Question: And the Activity (Rattus norvegicus [3])?
Answer: The Activity was 324 ng/mL.

Question: Which Activity (Rattus norvegicus [1]) does the source give for `CC[C@H](C)[C@H](NC(=O)[C@H](C)NC(=O)[C@H](CC(=O)O)NC(=O)[C@@H](C)NC(=O)[C@@H](Cc1ccc(O)cc1)NC(C)=O)C(=O)N[C@@H](Cc1ccccc1)C(=O)N[C@H](C(=O)N[C@@H](CC(N)=O)C(=O)N[C@@H](CO)C(=O)N[C@@H](Cc1ccc(O)cc1)C(=O)N[C@@H](CCCN=C(N)N)C(=O)N[C@@H](CCCCN)C(=O)N[C@H](C(=O)N[C@@H](CC(C)C)C(=O)NCC(=O)N[C@@H](CCC(N)=O)C(=O)N[C@@H](CC(C)C)C(=O)N[C@@H](CO)C(=O)N[C@@H](C)C(=O)N[C@@H](CCCN=C(N)N)C(=O)N[C@@H](CCCCN)C(=O)N[C@@H](CC(C)C)C(=O)N[C@@H](CC(C)C)C(=O)N[C@@H](CCC(N)=O)C(=O)N[C@@H](CC(=O)O)C(=O)N[C@H](C(=O)N[C@@H](CCSC)C(=O)N[C@@H](CO)C(=O)N[C@@H](CCCN=C(N)N)C(N)=O)[C@@H](C)CC)C(C)C)[C@@H](C)O` (stereo in doubt; 6) [listing 2 of 2 here] here?
Answer: Its Activity is “inactive”.

Question: With `CC[C@H](C)[C@H](NC(=O)[C@H](C)NC(=O)[C@H](CC(=O)O)NC(=O)[C@@H](C)NC(=O)[C@@H](Cc1ccc(O)cc1)NC(C)=O)C(=O)N[C@@H](Cc1ccccc1)C(=O)N[C@H](C(=O)N[C@@H](CC(N)=O)C(=O)N[C@@H](CO)C(=O)N[C@@H](Cc1ccc(O)cc1)C(=O)N[C@@H](CCCN=C(N)N)C(=O)N[C@@H](CCCCN)C(=O)N[C@H](C(=O)N[C@@H](CC(C)C)C(=O)NCC(=O)N[C@@H](CCC(N)=O)C(=O)N[C@@H](CC(C)C)C(=O)N[C@@H](CO)C(=O)N[C@@H](C)C(=O)N[C@@H](CCCN=C(N)N)C(=O)N[C@@H](CCCCN)C(=O)N[C@@H](CC(C)C)C(=O)N[C@@H](CC(C)C)C(=O)N[C@@H](CCC(N)=O)C(=O)N[C@@H](CC(=O)O)C(=O)N[C@H](C(=O)N[C@@H](CCSC)C(=O)N[C@@H](CO)C(=O)N[C@@H](CCCN=C(N)N)C(N)=O)[C@@H](C)CC)C(C)C)[C@@H](C)O` (stereo in doubt; 7) [listing 1 of 2 here] as the molecule, how does the Activity (Rattus norvegicus [5]) read?
Answer: Its Activity is 328 ng/mL.

Question: And the Activity (Rattus norvegicus [3])?
Answer: The Activity was 213 ng/mL.

Question: How did the Activity (Rattus norvegicus [1]) turn out when `CC[C@H](C)[C@H](NC(=O)[C@H](C)NC(=O)[C@H](CC(=O)O)NC(=O)[C@@H](C)NC(=O)[C@@H](Cc1ccc(O)cc1)NC(C)=O)C(=O)N[C@@H](Cc1ccccc1)C(=O)N[C@H](C(=O)N[C@@H](CC(N)=O)C(=O)N[C@@H](CO)C(=O)N[C@@H](Cc1ccc(O)cc1)C(=O)N[C@@H](CCCN=C(N)N)C(=O)N[C@@H](CCCCN)C(=O)N[C@H](C(=O)N[C@@H](CC(C)C)C(=O)NCC(=O)N[C@@H](CCC(N)=O)C(=O)N[C@@H](CC(C)C)C(=O)N[C@@H](CO)C(=O)N[C@@H](C)C(=O)N[C@@H](CCCN=C(N)N)C(=O)N[C@@H](CCCCN)C(=O)N[C@@H](CC(C)C)C(=O)N[C@@H](CC(C)C)C(=O)N[C@@H](CCC(N)=O)C(=O)N[C@@H](CC(=O)O)C(=O)N[C@H](C(=O)N[C@@H](CCSC)C(=O)N[C@@H](CO)C(=O)N[C@@H](CCCN=C(N)N)C(N)=O)[C@@H](C)CC)C(C)C)[C@@H](C)O` (stereo in doubt; 7) [listing 2 of 2 here] was run?
Answer: The Activity was “inactive”.
